In ChEMBL document CHEMBL1122018, “Synthesis and orexigenic activity of some 1-methyl-4-piperidylidene-Substituted pyrrolo[2,1-g][3] benzazepine and dibenzocycloheptene derivatives” (1982):

Legend:
Format in all cases: functional
Felis catus [1] = assay: Average food consumed at the dose of 0.50 mg/kg (po) using 10 cats per dose level at 60 min (control day/ test day); 23/129; conditions: dose 0.5 mg/kg
Procedure, shortened: (§1)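 Cats given test compound suspended in 1% methylcellulose, or 1% methylcellulose placebo, by gavage 30 min before a preweighed test meal. Food was offered in surplus for 3 h, and intake was found by reweighing at 30, 60 and 180 min. Ten cats per dose, each dosed no more than once weekly. Test-day intake was compared with the preceding control day by two-tailed paired t test (p < 0.05); values are mean ± SD.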

Felis catus [2] = assay: Average food consumed at the dose of 0.25 mg/kg (po) using 10 cats per dose level at 60 min (control day/ test day); 46/128; procedure, shortened: as §1
Felis catus [3] = assay: Average food consumed at the dose of 0.50 mg/kg (po) using 10 cats per dose level at 180 min (control day/ test day); 35/194; conditions: dose 0.5 mg/kg; procedure, shortened: as §1
Felis catus [4] = assay: Average food consumed at the dose of 0.50 mg/kg (po) using 10 cats per dose level at 30 min (control day/ test day); 24/93; conditions: dose 0.5 mg/kg; procedure, shortened: as §1
Felis catus [5] = assay: Average food consumed at the dose of 0.031 mg/kg (po) using 10 cats per dose level at 30 min (control day/ test day); 18/88
Felis catus [6] = assay: Average food consumed at the dose of 0.031 mg/kg (po) using 10 cats per dose level at 60 min (control day/ test day); 9/113
Felis catus [7] = assay: Average food consumed at the dose of 0.031 mg/kg (po) using 10 cats per dose level at 180 min (control day/ test day); 52/182
Felis catus [8] = assay: Average food consumed at the dose of 0.031 mg/kg (po) using 10 cats per dose level at 180 min (control day/ test day); 34/172
Felis catus [9] = assay: Average food consumed at the dose of 0.031 mg/kg (po) using 10 cats per dose level at 60 min (control day/ test day); 25/105
Felis catus [10] = assay: Average food consumed at the dose of 0.25 mg/kg (po) using 10 cats per dose level at 180 min (control day/ test day); 40/210
Felis catus [11] = assay: Average food consumed at the dose of 0.031 mg/kg (po) using 10 cats per dose level at 30 min (control day/ test day); 25/67
Felis catus [12] = assay: Average food consumed at the dose of 0.25 mg/kg (po) using 10 cats per dose level at 30 min (control day/ test day); 37/98; procedure, shortened: as §1
Felis catus [13] = assay: Average food consumed at the dose of 0.50 mg/kg (po) using 10 cats per dose level at 60 min (control day/ test day); 45/142; conditions: dose 0.5 mg/kg; procedure, shortened: as §1
Felis catus [14] = assay: Average food consumed at the dose of 0.50 mg/kg (po) using 10 cats per dose level at 180 min (control day/ test day); 43/193; conditions: dose 0.5 mg/kg; procedure, shortened: as §1
Felis catus [15] = assay: Average food consumed at the dose of 0.50 mg/kg (po) using 10 cats per dose level at 30 min (control day/ test day); 33/109; conditions: dose 0.5 mg/kg; procedure, shortened: as §1
Felis catus [16] = assay: Average food consumed at the dose of 0.016 mg/kg (po) using 10 cats per dose level at 180 min (control day/ test day); 39/190
Felis catus [17] = assay: Average food consumed at the dose of 0.50 mg/kg (po) using 10 cats per dose level at 30 min (control day/ test day); 38/105; conditions: dose 0.5 mg/kg; procedure, shortened: as §1
Felis catus [18] = assay: Average food consumed at the dose of 0.031 mg/kg (po) using 10 cats per dose level at 30 min (control day/ test day); 20/75
Felis catus [19] = assay: Average food consumed at the dose of 0.50 mg/kg (po) using 10 cats per dose level at 180 min (control day/ test day); 45/221; conditions: dose 0.5 mg/kg; procedure, shortened: as §1
Felis catus [20] = assay: Average food consumed at the dose of 0.25 mg/kg (po) using 10 cats per dose level at 60 min (control day/ test day); 26/127; procedure, shortened: as §1
Felis catus [21] = assay: Average food consumed at the dose of 0.063 mg/kg (po) using 10 cats per dose level at 30 min (control day/ test day); 33/122
Felis catus [22] = assay: Average food consumed at the dose of 0.50 mg/kg (po) using 10 cats per dose level at 60 min (control day/ test day); 42/155; conditions: dose 0.5 mg/kg; procedure, shortened: as §1
Felis catus [23] = assay: Average food consumed at the dose of 0.031 mg/kg (po) using 10 cats per dose level at 180 min (control day/ test day); 24/152
Felis catus [24] = assay: Average food consumed at the dose of 0.25 mg/kg (po) using 10 cats per dose level at 180 min (control day/ test day); 30/170
Felis catus [25] = assay: Average food consumed at the dose of 0.063 mg/kg (po) using 10 cats per dose level at 180 min (control day/ test day); 26/204
Felis catus [26] = assay: Average food consumed at the dose of 0.25 mg/kg (po) using 10 cats per dose level at 30 min (control day/ test day); 20/89
Felis catus [27] = assay: Average food consumed at the dose of 0.016 mg/kg (po) using 10 cats per dose level at 60 min (control day/ test day); 30/137
Felis catus [28] = assay: Average food consumed at the dose of 0.031 mg/kg (po) using 10 cats per dose level at 60 min (control day/ test day); 14/95
Felis catus [29] = assay: Average food consumed at the dose of 0.016 mg/kg (po) using 10 cats per dose level at 30 min (control day/ test day); 25/104
Felis catus [30] = assay: Average food consumed at the dose of 0.063 mg/kg (po) using 10 cats per dose level at 60 min (control day/ test day); 32/138

SMILES: CN1CCC(=C2c3cc(C(=O)O)ccc3C=Cn3cccc32)CC1.Cl
- Average consumed (Felis catus [1]): 114 g
- Average consumed (Felis catus [2]): 112 g
- Average consumed (Felis catus [3]): 170 g
- Average consumed (Felis catus [4]): 78 g
- Average consumed (Felis catus [5]): 65 g
- Average consumed (Felis catus [6]): 98 g
- Average consumed (Felis catus [7]): 184 g
- Average consumed (Felis catus [8]): 145 g
- Average consumed (Felis catus [9]): 84 g
- Average consumed (Felis catus [10]): 176 g
- Average consumed (Felis catus [11]): 55 g
- Average consumed (Felis catus [12]): 73 g

SMILES: CN1CCC(=C2c3cc(C(=O)O)ccc3CCn3cccc32)CC1.Cl
- Average consumed (Felis catus [13]): 125 g
- Average consumed (Felis catus [14]): 173 g
- Average consumed (Felis catus [15]): 92 g

SMILES: CN1CCC(=C2c3ccccc3CCc3ccc(C(=O)O)cc32)CC1.Cl
- Average consumed (Felis catus [16]): 180 g
- Average consumed (Felis catus [17]): 84 g
- Average consumed (Felis catus [18]): 53 g
- Average consumed (Felis catus [19]): 134 g
- Average consumed (Felis catus [20]): 102 g
- Average consumed (Felis catus [21]): 88 g
- Average consumed (Felis catus [22]): 102 g
- Average consumed (Felis catus [23]): 126 g
- Average consumed (Felis catus [24]): 145 g
- Average consumed (Felis catus [25]): 174 g
- Average consumed (Felis catus [26]): 68 g
- Average consumed (Felis catus [27]): 139 g
- Average consumed (Felis catus [28]): 83 g
- Average consumed (Felis catus [29]): 97 g
- Average consumed (Felis catus [30]): 118 g
